According to ChEMBL document CHEMBL1134348, “Novel glucocorticoid antedrugs possessing a 17beta-(gamma-lactone) ring” (J Med Chem, 2001):

What was measured:
Homo sapiens [1] = species on record: Homo sapiens; assay: (§1) % stability in human plasma after 60 minutes.; format: ADME, organism-based; settings: 1 h
Procedure, shortened: (§2)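 Pooled heparinized plasma from 4 volunteers was incubated at 37 °C with test compound at a final concentration of 30 ug/mL, with DMSO-only controls. The reaction was stopped with 2 M citric acid at 10 and 60 min, with a zero-time sample. Supernatants were analysed by reversed-phase HPLC at 240 nm against an internal standard, in duplicate, and reported as % compound remaining.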

Homo sapiens [2] = species on record: Homo sapiens; assay: (§3) % stability in human plasma after 10 minutes.; format: ADME, organism-based; settings: 10 min; procedure, shortened: as §2
[3] = % stability in krebs buffer after 60 minutes.; format: physicochemical; settings: for Stability: buffer, 1 h; for remaining at 1 h: Krebs buffer, read-out: Stability
Procedure, shortened: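 Test compound, at a final concentration of 30 ug/mL, was spiked into Krebs buffer at 37 °C for 60 min, then quenched with 2 M citric acid. Supernatant was analysed by reversed-phase HPLC with UV detection at 240 nm and an internal standard, in duplicate. The read-out was % compound remaining.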

[4] = as §1; format: ADME, organism-based; settings: plasma, read-out: Stability; procedure, shortened: as §2
[5] = as §3; format: ADME, organism-based; settings: plasma, read-out: Stability; procedure, shortened: as §2
Rattus norvegicus [6] = assay: Inhibition of rat ear edema as percentage change in mean weight (55.94 +/- 3.31 mg) from control group of 72.25+/-2.24 mg at 6.25 ug dose; format: functional
Rattus norvegicus [7] = assay: Inhibition of rat ear edema as percentage change in mean weight (46.46+/-2.86 mg) from control group of 72.25+/-2.24 mg at 100 ug dose; format: functional
Rattus norvegicus [8] = assay: Inhibition of rat ear edema as percentage change in mean weight (71.65+/-2.81 mg) from control group of 72.25+/-2.24 mg at a 1.56 ug dose; format: functional
[9] = half life in human plasma.; format: ADME, organism-based
Procedure, shortened: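 Pooled heparinised plasma from 4 volunteers, stored at −20 °C; compound spiked to final 30 ug/mL at 37 °C. Half-life taken from additional time points in this incubation; reaction stopped with 2 M citric acid, samples frozen overnight and centrifuged. Supernatant analysed by reverse-phase HPLC with UV at 240 nm, internal standard dexamethasone or hydrocortisone; duplicates.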

Glucocorticoid receptor = target: T1, Glucocorticoid receptor (Homo sapiens, UniProt P04150); assay: Affinity for human glucocorticoid receptor
T1 sequence (P04150 whole entry): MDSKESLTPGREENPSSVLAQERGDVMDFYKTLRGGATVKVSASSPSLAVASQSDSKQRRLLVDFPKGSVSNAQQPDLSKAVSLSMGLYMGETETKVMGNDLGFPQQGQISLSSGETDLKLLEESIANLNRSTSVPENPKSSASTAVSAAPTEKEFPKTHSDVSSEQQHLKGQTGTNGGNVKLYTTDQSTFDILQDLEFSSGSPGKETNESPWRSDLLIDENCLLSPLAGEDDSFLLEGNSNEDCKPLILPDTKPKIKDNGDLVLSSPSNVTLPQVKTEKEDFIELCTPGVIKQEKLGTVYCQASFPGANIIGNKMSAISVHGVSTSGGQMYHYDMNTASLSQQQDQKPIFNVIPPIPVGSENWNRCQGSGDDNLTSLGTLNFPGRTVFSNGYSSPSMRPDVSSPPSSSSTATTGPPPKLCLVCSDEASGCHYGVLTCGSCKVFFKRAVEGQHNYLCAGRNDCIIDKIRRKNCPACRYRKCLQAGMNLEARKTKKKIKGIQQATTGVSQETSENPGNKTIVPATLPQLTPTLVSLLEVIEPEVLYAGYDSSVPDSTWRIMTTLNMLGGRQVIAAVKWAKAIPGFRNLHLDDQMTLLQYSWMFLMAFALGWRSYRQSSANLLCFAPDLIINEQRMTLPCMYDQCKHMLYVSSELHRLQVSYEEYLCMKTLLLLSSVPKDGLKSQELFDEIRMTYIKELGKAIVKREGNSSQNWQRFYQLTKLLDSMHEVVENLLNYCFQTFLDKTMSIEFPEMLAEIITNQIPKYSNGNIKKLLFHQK

Rattus norvegicus [10] = assay: Inhibition of rat ear edema as percentage change in mean weight (54.84 +/- 2.18 mg) from control group of 72.25+/-2.24 mg at 10.00 ug dose; format: functional
Rattus norvegicus [11] = assay: Inhibition of rat ear edema as percentage change in mean weight (49.76+/-2.12 mg) from control group of 72.25+/-2.24 mg at 25.00 ug dose; format: functional

Compound | Stability (Homo sapiens [2]) [%] | remaining at 1 h [4] [%] | remaining at 1 h [3] [%] | remaining at 10 min [5] [%] | IC50 (Glucocorticoid receptor) [nM] | further results
CCC[C@@H]1O[C@@H]2CC3C4C[C@H](F)C5=CC(=O)CC[C@]5(C)[C@@]4(F)[C@@H](O)C[C@]3(C)[C@]2(SC2COC(=O)C2)O1 (single isomer, unassigned; isomer A) | 28 | – | – | – | – | Stability (Homo sapiens [1]): 19%; Stability [3]: 99%
CC1=C(SC2CCOC2=O)[C@@]2(C)C[C@H](O)[C@@]3(F)C(CCC4=CC(=O)C=C[C@@]43C)C2C1 (single isomer, unassigned; isomer B) | 17 | 8 | 98 | – | – | –
CCC[C@@H]1O[C@@H]2CC3C4C[C@H](F)C5=CC(=O)C=C[C@]5(C)[C@@]4(F)[C@@H](O)C[C@]3(C)[C@]2(S[C@@H]2CCOC2=O)O1 (stereo not given in full) | – | 7 | 100 | 19 | – | –
CCC[C@@H]1O[C@@H]2CC3C4C[C@H](F)C5=CC(=O)CC[C@]5(C)[C@@]4(F)[C@@H](O)C[C@]3(C)[C@]2(S[C@@H]2CCOC2=O)O1 (stereo not given in full) | – | 0 | 91 | 19 | 6.4 | Decrease (Rattus norvegicus [6]): 22.6%; Decrease (Rattus norvegicus [7]): 35.7%; Decrease (Rattus norvegicus [8]): 0.83%; half-life [9]: 5 min; Decrease (Rattus norvegicus [10]): 24.1%; Decrease (Rattus norvegicus [11]): 31.1%
CCC[C@@H]1O[C@@H]2CC3C4C[C@H](F)C5=CC(=O)CC[C@]5(C)[C@@]4(F)[C@@H](O)C[C@]3(C)[C@]2(S[C@H]2CCOC2=O)O1 (stereo not given in full) | – | 0 | 82 | 0 | – | –
CCC[C@@H]1O[C@@H]2CC3C4C[C@H](F)C5=CC(=O)CC[C@]5(C)[C@@]4(F)[C@@H](O)C[C@]3(C)[C@]2(SC(CCO)C(=O)O)O1 (stereo not given in full) | – | – | – | – | 400 | –
CC1(C)O[C@@H]2CC3C4C[C@H](F)C5=CC(=O)CC[C@]5(C)[C@@]4(F)[C@@H](O)C[C@]3(C)[C@]2(SC2CCOC2=O)O1 (stereo not given in full) | – | 0 | 89 | 20 | – | –
CC1=C(SC2CCOC2=O)[C@@]2(C)C[C@H](O)[C@@]3(F)C(CCC4=CC(=O)C=C[C@@]43C)C2C1 (single isomer, unassigned; isomer A) | 53 | – | – | – | – | Stability (Homo sapiens [1]): 13%; Stability [3]: 97%
CC1(C)O[C@@H]2CC3C4C[C@H](F)C5=CC(=O)C=C[C@]5(C)[C@@]4(F)[C@@H](O)C[C@]3(C)[C@]2(SC(CCO)C(=O)O)O1 (stereo not given in full) | – | – | – | – | 289 | –
